ChEMBL document CHEMBL4342524, “Discovery of M-808 as a Highly Potent, Covalent, Small-Molecule Inhibitor of the Menin-MLL Interaction with Strong In Vivo Antitumor Activity” (J Med Chem, 2020)
The source made the active and inactive calls. The rule behind the calls is not given here.

Legend:
MV4-11 [1] = test: Growth inhibition of human MV4-11 cells after 7 days by WST-8 assay; type: functional, cell-based; conditions: MV4-11, 168 h
Procedure, shortened: (§1)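 Cells cultured in IMDM or RPMI 1640 with 10% FBS at 37 °C, 5% CO2. Growth read by WST-8 at 450 nm after at least 1 h with reagent. Signals normalized to untreated cells and IC50 fitted by nonlinear regression; mean and SD from three independent experiments.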

MOLM-13 = test: Growth inhibition of human MOLM13 cells after 7 days by WST-8 assay; type: functional, cell-based; conditions: MOLM-13, 168 h; procedure, shortened: as §1
HL-60 = test: Growth inhibition of human HL60 cells after 7 days by WST-8 assay; type: functional, cell-based; conditions: HL-60, 168 h; procedure, shortened: as §1
Menin [2] = target: T1, Menin (Homo sapiens, UniProt O00255); test: Inhibition of menin (unknown origin) by fluorescence polarization assay
T1 sequence (O00255 whole entry): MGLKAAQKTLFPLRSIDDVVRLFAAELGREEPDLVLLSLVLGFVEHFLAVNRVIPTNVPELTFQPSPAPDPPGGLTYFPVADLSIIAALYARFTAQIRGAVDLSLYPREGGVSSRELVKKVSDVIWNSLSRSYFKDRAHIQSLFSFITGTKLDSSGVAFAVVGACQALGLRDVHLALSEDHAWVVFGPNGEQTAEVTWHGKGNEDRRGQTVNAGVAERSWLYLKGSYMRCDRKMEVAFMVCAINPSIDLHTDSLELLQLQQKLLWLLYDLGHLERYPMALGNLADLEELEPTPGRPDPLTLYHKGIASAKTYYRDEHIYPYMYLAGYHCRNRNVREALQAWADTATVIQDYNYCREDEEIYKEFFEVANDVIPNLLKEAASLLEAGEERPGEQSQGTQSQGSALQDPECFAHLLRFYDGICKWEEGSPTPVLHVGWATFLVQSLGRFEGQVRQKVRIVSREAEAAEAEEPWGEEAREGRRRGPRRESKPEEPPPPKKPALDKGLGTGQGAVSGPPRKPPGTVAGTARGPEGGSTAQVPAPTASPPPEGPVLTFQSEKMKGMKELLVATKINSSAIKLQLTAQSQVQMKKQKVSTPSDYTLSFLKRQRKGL
Procedure, shortened: (§2)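 Competitive FP assay: 4 nM menin and 2 nM fluorescein-labeled tracer (final concentrations) in PBS with 100 μg/mL bovine γ-globulin and 0.01% Triton X-100. Compounds added from DMSO at varying concentrations and incubated 1 h at room temperature. IC50 obtained by nonlinear sigmoidal fitting of the FP decrease against total compound concentration.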

Menin (Homo sapiens) [3] = target: T2, Menin (Homo sapiens) (UniProt O00255); test: Covalent binding affinity to human menin assessed as protein-compound complex formation at protein to compound ratio of 1:1.2 after 1 hr by LC-MS analysis relative to control
T2 sequence (whole entry): T1 sequence (O00255 whole entry)
Procedure, shortened: (§3)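 Diluted to 1 mg/mL, then run on reverse-phase C4 LC with a 5–100% MeCN/0.2% formic acid gradient and Q-TOF MS. Intact masses obtained by maximum-entropy deconvolution.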

Menin (Homo sapiens) [4] = target: T2, Menin (Homo sapiens); test: Covalent binding affinity to human menin assessed as protein-compound complex formation at protein to compound ratio of 1:1.2 measured after overnight incubation by LC-MS analysis relative to control; procedure, shortened: as §3
Mus musculus [5] = test: Downregulation of Hoxa9 expression in tumors of CB-17 SCID mouse xenografted with human MV4-11 cells at 10 mg/kg, iv administered as single dose and measured after 24 hrs by RT-qPCR analysis; type: functional, organism-based
Procedure, shortened: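 MV4;11 subcutaneous xenografts in female C.B-17 SCID mice; single IV dose of 10 mg/kg or vehicle. Tumors collected 24 h post-dose, 3 mice per group, snap-frozen and powdered. Total RNA converted to cDNA; HOXA9, MEIS1 and GAPDH measured by TaqMan real-time PCR; relative expression by comparative Ct.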

Mus musculus [6] = test: Downregulation of MEIS1 expression in tumors of CB-17 SCID mouse xenografted with human MV4-11 cells at 10 mg/kg, iv administered as single dose and measured after 24 hrs by RT-qPCR analysis relative to control; type: functional
Procedure, shortened: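 Female C.B-17 SCID mice bearing subcutaneous MV4;11 flank xenografts were given a single IV dose (vehicle control). Tumors were harvested at 24 h, 3 mice per time point, snap-frozen in liquid N2 and ground. Total RNA was reverse-transcribed, and HOXA9, MEIS1 and GAPDH were measured by TaqMan real-time PCR. Relative expression was calculated by the comparative Ct method.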

[7] = Toxicity in SCID mouse assessed as drug tolerability at 10 mg/kg, iv administered every other day for 1 week; type: organism-based; conditions: in vivo, 168 h
[8] = Toxicity in SCID mouse assessed as reduction in body weight at 25 mg/kg, iv administered every other day for 1 week relative to control; type: organism-based; set-up: scale not given: the % may be the effect or the level left; conditions: in vivo, 168 h
Menin [9] = target: T1, Menin; test: Inhibition of fluorescent labeled tracer binding to Menin (unknown origin) after 1 hr by fluorescence polarization competitive binding assay; procedure, shortened: as §2
[10] = Toxicity in SCID mouse assessed as drug tolerability at 25 mg/kg, iv administered every other day for 1 week; type: organism-based; conditions: in vivo, 168 h
Mus musculus [11] = test: In vivo inhibition of Menin-MLL protein-protein interaction in CB-17 SCID mouse xenografted with human MV4-11 cells assessed as reduction in MEIS1 expression in tumor at 25 mg/kg, iv measured after 6 to 24 hrs by RT-qPCR analysis; type: functional, organism-based
Procedure, shortened: (§4)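 MV4;11 flank xenografts in female C.B-17 SCID mice given a single 25 mg/kg IV dose or vehicle. Tumors harvested at 6, 24 and 48 h, 3 mice per time point, and frozen in liquid N2. RNA extracted; HOXA9 and MEIS1, with GAPDH, quantified by TaqMan qRT-PCR using the comparative Ct method.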

Mus musculus [12] = test: In vivo inhibition of Menin-MLL protein-protein interaction in CB-17 SCID mouse xenografted with human MV4-11 cells assessed as reduction in HOXA9 expression in tumor at 25 mg/kg, iv measured after 6 to 24 hrs by RT-qPCR analysis; type: functional, organism-based; procedure, shortened: as §4
MV4-11 [13] = test: Antitumor activity against human MV4-11 cells xenografted in CB-17 SCID mouse assessed as effect on tumor growth at 10 mg/kg, iv administered every other day for 1 week (11 doses); type: functional, organism-based
Procedure, shortened: (§5)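 Female C.B-17 SCID mice inoculated s.c. in the flank with 5 × 10^6 MV4;11 cells in 0.1 mL 1:1 PBS/Matrigel (final Matrigel 5 mg/mL). Dosed IV every other day, 3 times per week, 11 doses in total; vehicle-only control group. Tumor volume by calipers as (A × B²)/2, and body weight, measured 2–3 times weekly during treatment and at least weekly afterward. Toxicity signs monitored.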

MV4-11 [14] = test: Antitumor activity against human MV4-11 cells xenografted in CB-17 SCID mouse assessed as tumor growth inhibition at 25 mg/kg, iv administered every other day for 1 week (11 doses) and measured on day 35 post treatment relative to control; type: functional; conditions: MV4-11, iv, read-out: TGI
MV4-11 [15] = test: Antitumor activity against human MV4-11 cells xenografted in CB-17 SCID mouse assessed as tumor volume at 25 mg/kg, iv administered every other day for 1 week (11 doses) and measured on day 35 post treatment (reference value: 92 mm3); type: functional
[16] = Toxicity in CB-17 SCID mouse xenografted with human MV4-11 cells assessed as effect on body weight at 10 to 25 mg/kg, iv administered every other day for 1 week (11 doses); type: organism-based; conditions: in vivo, 168 h; procedure, shortened: as §5
[17] = Toxicity in CB-17 SCID mouse xenografted with human MV4-11 cells assessed as effect on clinical signs at 10 to 25 mg/kg, iv administered every other day for 1 week (11 doses); type: organism-based; conditions: in vivo, 168 h; procedure, shortened: as §5

Row | SMILES | IC50 (MV4-11 [1]) [nM] | IC50 (MOLM-13) [nM] | IC50 (HL-60) [nM] | Activity (Menin (Homo sapiens) [3]) [%] | Activity (Menin (Homo sapiens) [4]) [%] | also measured
1 | COC(=O)N[C@H]1CCC[C@@H]1[C@](C#N)(c1cccc(F)c1)C1CCN(CC2CN(c3ccc(S(=O)(=O)C4CN(C(=O)/C=C/CN(C)C)C4)cc3)C2)CC1 | 4 | 19 | 1500 | 95 | 100 | IC50 (Menin [2]): 3.3 nM
2 | C=CC(=O)N1CC(S(=O)(=O)c2ccc(N3CC(CN4CCC([C@@](CN5CCC5)(c5cccc(F)c5)[C@H]5CCC[C@@H]5NC(=O)OC)CC4)C3)cc2)C1 | 23 | 374 | 2600 | 50 | 75 | –
3 | COC(=O)N[C@H]1CCC[C@@H]1[C@](CN1CCC1)(c1cccc(F)c1)C1CCN(CC2CN(c3ccc(S(=O)(=O)C4CN(C(=O)/C=C/CN(C)C)C4)cc3)C2)CC1 | – | 8 | 3000 | 75 | 100 | Activity (Mus musculus [5]): Active; fold change (FC) (Mus musculus [6]): >2; Activity [7]: Non-Toxic; Activity [8]: > 10%
4 | COC(=O)N[C@H]1CCC[C@@H]1[C@](CN1CCC1)(c1cccc(F)c1)C1CCN(CC2CN(c3ccc(S(=O)(=O)C4CN(C(=O)/C=C/CN5CCCC5)C4)cc3)C2)CC1 | – | 9 | 2100 | 100 | 100 | Activity (Mus musculus [5]): Active; fold change (FC) (Mus musculus [6]): >2; Activity [7]: Non-Toxic; Activity [8]: > 10%
5 | COC(=O)N[C@H]1CCC[C@@H]1[C@](CN1CCCCC1)(c1cccc(F)c1)C1CCN(CC2CN(c3ccc(S(=O)(=O)C4CN(C(=O)/C=C/CN(C)C)C4)cc3)C2)CC1 | 40 | 157 | 600 | – | – | –
6 | COC(=O)N[C@H]1CCC[C@@H]1[C@](CN1CCC1)(c1cccc(F)c1)C1CCN(CC2CN(c3ccc(S(=O)(=O)C4CN(C(=O)/C=C/CN5CCCCC5)C4)cc3)C2)CC1 | 1 | 4 | 2800 | 75 | 100 | IC50 (Menin [9]): 2.6 nM; Activity (Mus musculus [5]): Active; fold change (FC) (Mus musculus [6]): >2; Activity [7]: Non-Toxic; Activity [10]: Non-Toxic; inhibition (Mus musculus [11]): Active; inhibition (Mus musculus [12]): Active; Activity (MV4-11 [13]): inactive; inhibition in vivo at 25 mg/kg (MV4-11 [14]): 97%; Activity (MV4-11 [15]): 59 mm3; Activity [16]: Non-Toxic; Activity [17]: Non-Toxic
7 | COC(=O)N[C@H]1CCC[C@@H]1[C@](CN1CCCC1)(c1cccc(F)c1)C1CCN(CC2CN(c3ccc(S(=O)(=O)C4CN(C(=O)/C=C/CN(C)C)C4)cc3)C2)CC1 | 5 | 15 | 1400 | – | – | –
8 | COC(=O)N[C@H]1CCC[C@@H]1[C@](CN1CCC1)(c1cccc(F)c1)C1CCN(CC2CN(c3ccc(S(=O)(=O)C4CN(C(=O)/C=C/CN5CCC(F)CC5)C4)cc3)C2)CC1 | 3 | 21 | 3600 | 20 | 100 | –
9 | COC(=O)N[C@H]1CCC[C@@H]1[C@](CN1CCC1)(c1cccc(F)c1)C1CCN(CC2CN(c3ccc(S(=O)(=O)C4CN(C(=O)/C=C/CN5CCC(F)(F)CC5)C4)cc3)C2)CC1 | 4 | 20 | 3200 | 0 | 0 | –

Second part, led by results:

Row | IC50 (MV4-11 [1]) [nM] | IC50 (MOLM-13) [nM] | IC50 (HL-60) [nM] | Activity (Menin (Homo sapiens) [3]) [%] | Activity (Menin (Homo sapiens) [4]) [%] | SMILES | also measured
10 | 4 | 15 | 2800 | 0 | 0 | COC(=O)N[C@H]1CCC[C@@H]1[C@](CN1CCC1)(c1cccc(F)c1)C1CCN(CC2CN(c3ccc(S(=O)(=O)C4CN(C(=O)/C=C/CN5CC(F)(F)C5)C4)cc3)C2)CC1 | –
11 | 2 | 11 | > 10000 | 100 | 100 | CCc1nccn1C[C@@](c1cccc(F)c1)(C1CCN(CC2CN(c3ccc(S(=O)(=O)C4CN(C(=O)/C=C/CN(C)C)C4)cc3)C2)CC1)[C@H]1CCC[C@@H]1NC(=O)OC | IC50 (Menin [9]): 1.7 nM
12 | 1.1 | 2 | 700 | – | – | COC(=O)N[C@H]1CCC[C@@H]1[C@](CN(C)C)(c1cccc(F)c1)C1CCN(CC2CN(c3ccc(S(=O)(=O)C4CN(C(=O)/C=C/CN(C)C)C4)cc3)C2)CC1 | –
13 | – | 14 | 4800 | – | – | COC(=O)N[C@H]1CCC[C@@H]1[C@](Cn1ccnn1)(c1cccc(F)c1)C1CCN(CC2CN(c3ccc(S(=O)(=O)C4CN(C(=O)/C=C/CN(C)C)C4)cc3)C2)CC1 | –
14 | 1 | 3 | 2000 | 20 | 75 | COC(=O)N[C@H]1CCC[C@@H]1[C@](CN1CCC1)(c1cccc(F)c1)C1CCN(CC2CN(c3ccc(S(=O)(=O)C4CN(C(=O)/C=C/CN5CC(F)C5)C4)cc3)C2)CC1 | –
15 | – | 3 | 2100 | 75 | 100 | COC(=O)N[C@H]1CCC[C@@H]1[C@](CN1CCC1)(c1cccc(F)c1)C1CCN(CC2CN(c3ccc(S(=O)(=O)C4CN(C(=O)/C=C/CN5CCC5)C4)cc3)C2)CC1 | –
